Like-named read-outs stand apart in the source and are kept apart here.
Legend:
[1] = tested on: plaque psoriasis; conditions: cited from earlier work; for Mean total lesion score decrease from baseline: week 4
[2] = tested on: psoriasis; conditions: week 4; 13-point scale; cited from earlier work
[3] = Plasma pharmacokinetics after 4 weeks of topical treatment; assay type: in vivo, human; conditions: approx. 1.5% BSA, comparator Pfizer, data on file
How it was run: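 Adults with mild-to-moderate chronic plaque psoriasis applied test-compound ointment (one formulation 2%, 20 mg g−1) twice daily for 4 weeks at 3 mg cm−2 to a fixed 300 cm2 area. Week-4 plasma sampled predose and 1, 2, 4–9 h post-dose.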

Compound: N#CC[C@H](C1CCCC1)n1cc(-c2ncnc3[nH]ccc23)cn1 [INCB018424]
- Tolerability of topical application ([1]; cream, 4 weeks): well tolerated
- Mean total lesion score decrease from baseline ([1]; 1.0% cream daily): 53%
- Mean total lesion score decrease from baseline ([1]; 1.5% cream twice daily): 54%

Compound: CCC(=O)OCC(=O)[C@@]1(OC(=O)CC)[C@@H](C)C[C@H]2[C@@H]3CCC4=CC(=O)C=C[C@]4(C)[C@@]3(F)[C@@H](O)C[C@@]21C [betamethasone dipropionate]
- Total lesion sum score percentage change from baseline [2]: –41%

Compound: C[C@@H]1CCN(C(=O)CC#N)C[C@@H]1N(C)c1ncnc2[nH]ccc12 [tofacitinib, Tofacitinib]
- Mean systemic exposure lower than with oral tofacitinib 2 mg twice daily [3]: approximately 40 fold
